Calls of active or inactive are those of the source. The calls are words filed in the database; no cut-off is given here.
Columns and labels:
[1] = target: Amyloid-beta precursor protein (Homo sapiens) (UniProt P05067); assay: Inhibition of amyloid beta (1 to 42) (unknown origin) self-induced aggregation at compound to amyloid beta ratio of 1:1 after 48 hrs by thioflavin-T fluorescence assay relative to control; details: concentration not given here
In short: (§1)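 Aβ1-42 at 25 µM with compound at 1:1 in 50 mM PBS, pH 7.4, 37 °C, read by ThT fluorescence or by TEM. Disaggregation was done on preformed aggregates. ThT data are mean ± SD of at least three experiments.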

[2] = target: Amyloid-beta precursor protein (Homo sapiens) (UniProt P05067); assay: Induction of disaggregation of amyloid beta (1 to 42) (unknown origin) fibrils at compound to amyloid beta ratio of 1:1 after 48 hrs by thioflavin-T fluorescence assay relative to control; in short: as §1
[3] = Inhibition of Cu2+ - induced amyloid beta (1 to 42) (unknown origin) aggregation at compound/amyloid beta/Cu2+ ratio of 2:1:1 after 48 hrs by thioflavin T-based fluorometric assay relative to control; details: concentration not given here
In short: (§2)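 Chelator, Aβ1-42 (25 µM) and Cu2+ at 2:1:1 in HEPES/NaCl, pH 6.6, 37 °C; inhibition measured on fresh peptide and disaggregation on preformed Cu2+-Aβ aggregates. Read by ThT fluorescence (at least three experiments) or by TEM.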

[4] = target: Amyloid-beta precursor protein (Homo sapiens) (UniProt P05067); assay: Induction of disaggregation of Cu2+ -associated amyloid beta (1 to 42) (unknown origin) fibrils at compound/amyloid beta/Cu2+ ratio of 2:1:1 after 48 hrs by thioflavin T-based fluorometric assay relative to control; in short: as §2
[5] = Inhibition of Cu2+ - induced amyloid beta (1 to 42) (unknown origin) aggregation assessed as small-sized nonfibrillar amorphos amyloid beta at compound/amyloid beta/Cu2+ ratio of 2:1:1 after 48 hrs by TEM analysis; in short: as §2
[6] = test system: SH-SY5Y; assay: Neuroprotective activity against t-BuOOH-induced oxidative stress in human SH-SY5Y cells assessed as inhibition ROS accumulation pre-incubated for 24 hrs before t-BuOOH challnge for 30 mins by DCFH-DA probe based fluorescence assay; type: functional, cell-based
In short: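 SH-SY5Y cells; test agents at 1–0.01 µM, oxidative stress induced by tert-butyl hydroperoxide; intracellular ROS read by DCFH-DA fluorescence; at least three independent experiments in sextuplicate; EC50 derived.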

[7] = test system: Mus musculus; assay: Induction of cell proliferation in C57BL/6 mouse hippocampal neurons in DG region assessed as BrdU-incorporation at 0.5 uL/hr, icv for 7 days by immunohistochemical analysis (reference value: 7.8%); type: functional
[8] = test system: Mus musculus; assay: Induction of cell proliferation in C57BL/6 mouse hippocampal neurons in CA1 region assessed as BrdU-incorporation at 0.5 uL/hr, icv for 7 days by immunohistochemical analysis (reference value: 3.2%); type: functional
[9] = test system: Mus musculus; assay: Induction of cell proliferation in C57BL/6 mouse hippocampal neurons in CA2 region assessed as BrdU-incorporation at 0.5 uL/hr, icv for 7 days by immunohistochemical analysis (reference value: 2.4%); type: functional
[10] = test system: Mus musculus; assay: Induction of cell proliferation in C57BL/6 mouse hippocampal neurons in CA3 region assessed as BrdU-incorporation at 0.5 uL/hr, icv for 7 days by immunohistochemical analysis (reference value: 1.4%); type: functional
[11] = test system: Mus musculus; assay: Induction of cell proliferation in C57BL/6 mouse hippocampal neurons in DG region assessed as BrdU-incorporation at 30 mg/kg, po administered via gavage for 7 days by immunohistochemical analysis (reference value: 2.2%); type: functional
In short: (§3)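 C57BL/6 mice, 12 weeks old, n = 6, individually housed beforehand without wheels. Compound gavaged 30 mg/kg/day for 7 days with daily IP BrdU 50 mg/kg; BrdU+ cells counted by immunohistochemistry per hippocampal volume; two-way ANOVA.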

[12] = test system: Mus musculus; assay: Induction of cell proliferation in C57BL/6 mouse hippocampal neurons in CA1 region assessed as BrdU-incorporation at 30 mg/kg, po administered via gavage for 7 days by immunohistochemical analysis (reference value: 2.3%); type: functional; in short: as §3
[13] = test system: Mus musculus; assay: Induction of cell proliferation in C57BL/6 mouse hippocampal neurons in CA2 region assessed as BrdU-incorporation at 30 mg/kg, po administered via gavage for 7 days by immunohistochemical analysis (reference value: 2.4%); type: functional; in short: as §3
[14] = test system: Mus musculus; assay: Induction of cell proliferation in C57BL/6 mouse hippocampal neurons in CA3 region assessed as BrdU-incorporation at 30 mg/kg, po administered via gavage for 7 days by immunohistochemical analysis (reference value: 1.5%); type: functional; in short: as §3
[15] = Induction of disaggregation of Cu2+ -associated amyloid beta (1 to 42) (unknown origin) fibrils assessed as small-sized nonfibrillar amorphos amyloid beta at compound/amyloid beta/Cu2+ ratio of 2:1:1 after 48 hrs by TEM analysis; in short: as §2
[16] = Antioxidant activity assessed as AAPH radical scavenging activity by measuring trolox equivalent at 10 to 20 uM preincubated for 10 mins followed by AAPH addition measured every min for 120 mins in presence of clioquinol by ORAC-FL assay; type: functional
In short: (§4)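 ORAC-FL: compound at 10 µM (or 20 µM) in 75 mM phosphate pH 7.4 with fluorescein (70 nM final), preincubated 10 min at 37 °C, then AAPH added. Fluorescence (ex 485/em 520) read each minute for 120 min. Net AUC converted to Trolox equivalents via a 10–100 µM Trolox curve; three independent experiments.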

[17] = target: Amyloid-beta precursor protein (Homo sapiens) (UniProt P05067); assay: Inhibition of amyloid beta (1 to 42) (unknown origin) self-induced aggregation at 5 uM after 48 hrs in presence of clioquinol by thioflavin-T fluorescence assay relative to control
In short: (§5)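 ThT assay of Aβ1-42 self-aggregation: Aβ1-42 25 µM with inhibitor 5 µM (5:1); three independent experiments, each in triplicate.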

[18] = Metal chelating activity assessed as compound-Cu2+ complex formation by measuring absorption spectrum at 50 uM after 30 mins by UV-Visible spectrophotometric analysis (reference value: 314 nm)
In short: (§6)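 Ligand 50 µM alone or with 50 µM CuSO4, ZnCl2, FeSO4 or FeCl3 in 20 mM HEPES, 150 mM NaCl, pH 7.4; UV-vis absorbance spectra recorded. For Cu2+, titration at room temperature with absorbance at 338 nm gave stoichiometry.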

[19] = Metal chelating activity assessed as compound-Zn2+ complex formation by measuring absorption spectrum at 50 uM after 30 mins by UV-Visible spectrophotometric analysis (reference value: 314 nm); in short: as §6
[20] = Metal chelating activity assessed as compound-Fe2+ complex formation by measuring absorption spectrum at 50 uM after 30 mins by UV-Visible spectrophotometric analysis (reference value: 314 nm); in short: as §6
[21] = Metal chelating activity assessed as compound-Fe3+ complex formation by measuring absorption spectrum at 50 uM after 30 mins by UV-Visible spectrophotometric analysis (reference value: 314 nm); in short: as §6
[22] = target: Amyloid-beta precursor protein (Homo sapiens) (UniProt P05067); assay: Inhibition of amyloid beta (1 to 42) (unknown origin) self-induced aggregation assessed as less dense fibrils at compound to amyloid beta ratio of 1:1 after 48 hrs by TEM analysis; in short: as §1
[23] = target: Amyloid-beta precursor protein (Homo sapiens) (UniProt P05067); assay: Inhibition of amyloid beta (1 to 42) (unknown origin) self-induced aggregation assessed as thinner fibrils at compound to amyloid beta ratio of 1:1 after 48 hrs by TEM analysis; in short: as §1
[24] = target: Amyloid-beta precursor protein (Homo sapiens) (UniProt P05067); assay: Induction of disaggregation of amyloid beta (1 to 42) (unknown origin) assessed as narrow aggregation at compound to amyloid beta ratio of 1:1 after 48 hrs by TEM analysis; in short: as §1
[25] = target: Amyloid-beta precursor protein (Homo sapiens) (UniProt P05067); assay: Induction of disaggregation of amyloid beta (1 to 42) (unknown origin) assessed as shorter aggregation at compound to amyloid beta ratio of 1:1 after 48 hrs by TEM analysis; in short: as §1
[26] = test system: PC-12; assay: Induction of rat PC12 cell proliferation at 0.5 to 50 uM after 72 hrs by microscopic analysis; type: functional, cell-based
In short: (§7)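 Undifferentiated PC12 cells cultured 72 h with compound at 0.5–50 µM (images at 10 µM) or with NGF 50 ng/ml, then examined under a digital microscope.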

[27] = test system: PC-12; assay: Induction of rat PC12 cell proliferation at 0.5 to 50 uM after 72 hrs in presence of ERK inhibitor U0126 by MTT assay; type: functional, cell-based
In short: (§8)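 PC12 cells treated with compound together with U0126 (ERK inhibitor, 1 µM) or SB203580 (p38 inhibitor, 1 µM); survival measured by MTT, expressed as percent of control, mean ± SD of at least three experiments.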

[28] = test system: PC-12; assay: Induction of rat PC12 cell proliferation at 0.5 to 50 uM after 72 hrs in presence of p38 inhibitor SB203580 by MTT assay; type: functional, cell-based; in short: as §8
[29] = test system: Mus musculus; assay: Cognition enhancement activity in double APP/PS1 transgenic Alzheimer's disease mouse model assessed as decrease in escape latency at 30 mg/kg/day, po for 80 days by Morris water maze test; type: functional, organism-based
In short: (§9)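 APP/PS1 double transgenic mice, six months old, gavaged 30 mg/kg/day in 0.5% CMC-Na for 80 days; vehicle mice and WT C57BL/6 received blank CMC-Na. Escape latency recorded daily over the training trials; n = 10, mean ± SD, two-way ANOVA.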

[30] = test system: Mus musculus; assay: Cognition enhancement activity in double APP/PS1 transgenic Alzheimer's disease mouse model assessed as increase in number of virtual platform crossing at 30 mg/kg/day, po for 80 days by Morris water maze test; type: functional, organism-based
In short: (§10)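 APP/PS1 mice, six months old, gavaged 30 mg/kg/day in 0.5% CMC-Na for 80 days. Probe trial was a single 90 s free swim with the platform absent; effective region is twice the platform diameter. n = 10, mean ± SD, two-way ANOVA.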

[31] = test system: Mus musculus; assay: Cognition enhancement activity in double APP/PS1 transgenic Alzheimer's disease mouse model assessed as increase in number of effective region crossing at 30 mg/kg/day, po for 80 days by Morris water maze test; type: functional, organism-based; in short: as §10
[32] = Metal chelating activity assessed as compound-Cu2+ complex formation at 50 uM after 30 mins by mass spectrometry
[33] = target: Amyloid-beta precursor protein (Homo sapiens) (UniProt P05067); assay: Inhibition of amyloid beta (1 to 42) (unknown origin) self-induced aggregation assessed as reduction in unstructured aggregates at compound to amyloid beta ratio of 1:1 after 48 hrs by TEM analysis; in short: as §1
[34] = test system: PC-12; assay: Induction of rat PC12 cell proliferation at 10 uM after 72 hrs by microscopic analysis; type: functional, cell-based; in short: as §7
[35] = test system: Mus musculus; assay: Cognition enhancement activity in double APP/PS1 transgenic Alzheimer's disease mouse model assessed as decrease in path searching behavior at 30 mg/kg/day, po for 80 days by Morris water maze test; type: functional, organism-based; in short: as §9
[36] = Antioxidant activity assessed as AAPH radical scavenging activity by measuring trolox equivalent at 10 to 20 uM preincubated for 10 mins followed by AAPH addition measured every min for 120 mins in presence of melatonin by ORAC-FL assay; type: functional; in short: as §4
[37] = target: Amyloid-beta precursor protein (Homo sapiens) (UniProt P05067); assay: Inhibition of amyloid beta (1 to 42) (unknown origin) self-induced aggregation at 5 uM after 48 hrs in presence of melatonin by thioflavin-T fluorescence assay relative to control; in short: as §5

Chain of Amyloid-beta precursor protein (Homo sapiens) (P05067 whole entry): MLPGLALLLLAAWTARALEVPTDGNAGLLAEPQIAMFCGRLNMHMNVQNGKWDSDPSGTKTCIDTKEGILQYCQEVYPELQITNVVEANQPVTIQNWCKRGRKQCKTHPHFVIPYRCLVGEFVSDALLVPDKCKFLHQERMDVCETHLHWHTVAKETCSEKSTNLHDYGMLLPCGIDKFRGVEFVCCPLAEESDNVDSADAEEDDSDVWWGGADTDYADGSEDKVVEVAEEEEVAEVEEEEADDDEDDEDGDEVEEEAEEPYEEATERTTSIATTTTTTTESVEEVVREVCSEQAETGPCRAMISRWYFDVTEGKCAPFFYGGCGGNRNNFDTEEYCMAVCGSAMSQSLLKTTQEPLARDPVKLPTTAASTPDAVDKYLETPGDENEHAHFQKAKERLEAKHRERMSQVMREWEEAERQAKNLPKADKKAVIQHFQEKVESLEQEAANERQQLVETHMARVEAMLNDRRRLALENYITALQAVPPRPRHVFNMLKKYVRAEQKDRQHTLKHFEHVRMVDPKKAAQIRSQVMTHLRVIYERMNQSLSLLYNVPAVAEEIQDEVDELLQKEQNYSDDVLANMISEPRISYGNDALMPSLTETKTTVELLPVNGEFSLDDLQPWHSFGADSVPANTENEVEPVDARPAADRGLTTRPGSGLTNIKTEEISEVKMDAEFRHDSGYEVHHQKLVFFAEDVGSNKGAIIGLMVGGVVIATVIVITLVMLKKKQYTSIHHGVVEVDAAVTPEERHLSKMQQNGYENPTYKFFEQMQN

## COc1ccc2[nH]cc(CCNC(C)=O)c2c1 [MELATONIN]
[1]
  inhibition: 49.1%
[2]
  Activity: 44.3%
[3]
  inhibition: 47.8%
[4]
  Activity: 24%
[5]
  inhibition: inactive
[6]
  EC50: > 1000 nM
[7]
  Activity: 27.4%
[8]
  Activity: 2.7%
[9]
  Activity: 2.1%
[10]
  Activity: 1.2%
[11]
  Activity: 9.4%
[12]
  Activity: 3.2%
[13]
  Activity: 1.6%
[14]
  Activity: 1.5%
[15]
  Activity: inactive
[16]
  Activity (umolequiv/umol): 2.9
[17]
  inhibition: 22.5%

## Oc1ccc2[nH]c(-c3ccc4c(Cl)cc(Cl)c(O)c4n3)cc2c1
[18]
  Activity: 338 nm
[19]
  Activity: 309 nm
[20]
  Activity: 324 nm
[21]
  Activity: 309 nm
[1]
  inhibition: 48.6 to 71.6%
[2]
  Activity: 48.5 to 72.7%
[22]
  inhibition: Active
[23]
  inhibition: Active
[24]
  Activity: Active
[25]
  Activity: Active
[3]
  inhibition: 85.8%
[4]
  Activity: 83.3%
[5]
  inhibition: Active
[26]
  Activity: Active
[27]
  Activity: inactive
[28]
  Activity: inactive
[29]
  Activity: Active
[30]
  Activity: Active
[31]
  Activity: Active
[32]
  Activity: Active
[33]
  inhibition: Active
[15]
  Activity: Active
[34]
  Activity: Active
[35]
  Activity: Active

## Oc1c(I)cc(Cl)c2cccnc12 [CLIOQUINOL]
[6]
  EC50: > 1000 nM
[36]
  Activity (umolequiv/umol): 2.9
[37]
  inhibition: 22.5%
